The source of these data is ChEMBL document CHEMBL1221393, “Effects of structure on inhibitory activity in a series of mechanism-based inhibitors of human neutrophil elastase” (Bioorg Med Chem, 2010).

SMILES strings stand for the structures. Active and inactive are the calls of the source. No cut-off for these calls is given here.

Test [1] has as its target T1, Neutrophil elastase (Homo sapiens) (UniProt P08246).
T1 sequence (whole entry): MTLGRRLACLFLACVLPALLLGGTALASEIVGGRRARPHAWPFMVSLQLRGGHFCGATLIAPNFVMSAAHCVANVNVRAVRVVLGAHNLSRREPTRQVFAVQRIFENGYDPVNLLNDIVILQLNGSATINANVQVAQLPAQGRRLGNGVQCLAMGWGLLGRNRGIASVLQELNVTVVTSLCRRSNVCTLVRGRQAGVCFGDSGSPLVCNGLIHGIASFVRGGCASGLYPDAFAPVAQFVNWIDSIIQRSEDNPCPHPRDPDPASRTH
Nature of the test: Ratio of Kinact to Ki for human neutrophil elastase. In a few lines:
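Progress-curve method: 10 nM HNE, MeOSuc-AAPV p-nitroanilide (105 μM) and inhibitor at several inhibitor-to-enzyme ratios in 0.1 M HEPES/0.5 M NaCl, pH 7.25, 2.5% DMSO. p-Nitroaniline release was monitored continuously at 410 nm. kobs came from nonlinear fitting of absorbance versus time; kinact/KI = kobs/[I], corrected for substrate concentration. Determined in duplicate.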

Test [2] addresses T2, Myeloblastin (Homo sapiens) (UniProt P24158).
T2 sequence (whole entry): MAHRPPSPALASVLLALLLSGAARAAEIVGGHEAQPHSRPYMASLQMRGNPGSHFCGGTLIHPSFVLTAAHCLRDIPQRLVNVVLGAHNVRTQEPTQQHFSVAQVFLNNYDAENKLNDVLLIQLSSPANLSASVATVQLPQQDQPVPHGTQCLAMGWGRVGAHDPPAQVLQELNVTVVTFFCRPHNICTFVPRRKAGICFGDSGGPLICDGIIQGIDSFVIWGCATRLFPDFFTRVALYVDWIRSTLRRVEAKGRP
Nature of the test: Inhibition of human neutrophil proteinase 3 assessed as residual activity at 8.62. In a few lines:
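Human proteinase 3 (final 34.5 nM) was added with DTNB to 0.1 M HEPES/0.5 M NaCl, pH 7.25, containing inhibitor (final 8.62 μM, from DMSO) and Boc-Ala-Ala-NVa-SBzl. Absorbance at 410 nm was followed for 2 min against a DMSO-only hydrolysis control. % remaining activity = (v/vo)×100, mean of duplicate or triplicate runs.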

For test [3], the target named is T1, Neutrophil elastase (Homo sapiens). Nature of the test: Inhibition of human neutrophil elastase at 7 uM. To be noted: TDE = time-dependent effect. In outline:
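HNE (700 nM) incubated with inhibitor (7 μM) in 0.1 M HEPES/0.5 M NaCl, pH 7.25, 1% DMSO, in a constant-temperature bath. Aliquots were taken at intervals and added to MeOSuc-Ala-Ala-Pro-Val p-nitroanilide. Residual activity was read as absorbance at 410 nm over 60 s and expressed as percent remaining activity versus time.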

As for `CC(C)C[C@H]1C(=O)N(COC(=O)C(C)c2ccc(C(=O)c3ccccc3)cc2)S(=O)(=O)N1Cc1ccccc1` (some centres undefined), the Ratio in test [1] came to 31000. Moreover, the percent remaining activity entry in test [2] was “inactive”.

`CC(C)C[C@H]1C(=O)N(COC(=O)Cc2ccccc2)S(=O)(=O)N1C`: in test [1], the Ratio amounted to 357000. Moreover, in test [2], the percent remaining activity result was “inactive”.

For the compound `CC(C)C[C@H]1C(=O)N(COC(=O)Cc2ccccc2)S(=O)(=O)N1Cc1ccccc1`, in test [1], the Ratio is 63800. The percent remaining activity entry in test [2] is “inactive”.

As for `CC(=O)Oc1ccccc1C(=O)OCN1C(=O)[C@H](CC(C)C)N(C)S1(=O)=O`, the Ratio in test [1] came to 419000. For the same compound, the percent remaining activity entry in test [2] was “inactive”.

On to `CC(C)C[C@H]1C(=O)N(COC(=O)c2ccccc2O)S(=O)(=O)N1Cc1ccccc1`, for which the Ratio in test [1] was 1.09e+06. Also, in test [2], the percent remaining activity entry is “inactive”.

As for `CC(C)C[C@H]1C(=O)N(COC(=O)Cc2ccccc2Nc2c(Cl)cccc2Cl)S(=O)(=O)N1Cc1ccccc1`, in test [1], the Ratio turned out to be 1330. Also, the percent remaining activity entry in test [2] is “inactive”. Besides, in test [3], the inhibition result is “tde”.

On to `CC(C)C[C@H]1C(=O)N(COC(=O)c2ccccc2O)S(=O)(=O)N1C`, for which the Ratio in test [1] amounted to 336000. For the same compound, the percent remaining activity entry in test [2] was “inactive”.

As for `CC(C)Cc1ccc(C(C)C(=O)OCN2C(=O)[C@H](CC(C)C)N(Cc3ccccc3)S2(=O)=O)cc1` (some centres undefined), in test [1], the Ratio was determined as 1580. Moreover, in test [2], the percent remaining activity result was “inactive”.

As for `CC(C)C[C@H]1C(=O)N(COC(=O)C(C)c2ccc(Oc3ccccc3)cc2)S(=O)(=O)N1C` (some centres undefined), the Ratio in test [1] was found to be 501000. The percent remaining activity entry in test [2] is “inactive”.

In the case of `CC(C)C[C@H]1C(=O)N(COC(=O)C(C)c2ccc(C(=O)c3ccccc3)cc2)S(=O)(=O)N1C` (some centres undefined), the Ratio in test [1] was 540000. In addition, the percent remaining activity entry in test [2] was “inactive”.

For the compound `CC(C)C[C@H]1C(=O)N(COC(=O)Cc2ccccc2Nc2c(Cl)cccc2Cl)S(=O)(=O)N1C`, in test [1], the Ratio was determined as 981000. Further, the percent remaining activity entry in test [2] was “inactive”. Further, in test [3], the inhibition result was “tde”.

In the case of `CC(C)C[C@H]1C(=O)N(COC(=O)C(C)c2ccc(Oc3ccccc3)cc2)S(=O)(=O)N1Cc1ccccc1` (some centres undefined), the Ratio in test [1] stood at 1770. Besides, in test [2], the percent remaining activity result was “inactive”.

For `CC(=O)Oc1ccccc1C(=O)OCN1C(=O)[C@H](CC(C)C)N(Cc2ccccc2)S1(=O)=O`, the Ratio in test [1] came out at 1.06e+06. Besides, the percent remaining activity entry in test [2] is “inactive”.

For `CC(C)C[C@H]1C(=O)N(COC(=O)CCc2ccccc2)S(=O)(=O)N1Cc1ccccc1`, the Ratio in test [1] was 3200. Moreover, the percent remaining activity entry in test [2] was “inactive”.

Regarding `CC(C)C[C@H]1C(=O)N(COC(=O)CCc2ccccc2)S(=O)(=O)N1C`, the Ratio in test [1] was 296000. Also, in test [2], the percent remaining activity entry is “inactive”.

Take `CC(C)Cc1ccc(C(C)C(=O)OCN2C(=O)[C@H](CC(C)C)N(C)S2(=O)=O)cc1` (some centres undefined): in test [1], the Ratio stood at 201000. The percent remaining activity entry in test [2] is “inactive”.
